OXTR potentiate: potentiates the human oxytocin receptor response | activation, % at 3 µM | AID 2445 | 320,000 tested, 0.061% active | P30559 | CHO-OTR cells, Fluo-8 calcium fluorescence, potentiator mode; 0% = oxytocin EC15, 100% = EC100;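 active = activation above that plate's cutoff, the mean activation of tested compounds plus 3 SD, cut at about 6.6% in these data, passing the limit was not always enough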;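 also: 100% uses oxytocin at 75 nM as the full agonist control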
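System: human OTR in CHO cells; Also added: sub-maximal oxytocin, roughly EC15; Timing: compound 6 min at room temperature before oxytocin, 100 s read; Technique: Fluo-8 intracellular calcium fluorescence, ex 470-495, em 515-575 nm; Controls: oxytocin EC15 low and EC100 high; Replication: singlicate.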
OXTR ag: activates the human oxytocin receptor | P30559 | CHO-OTR cells, Fluo-8 calcium fluorescence; normalized: DMSO 0%, oxytocin 100% | activation, % at 3 µM | 320,000 tested, 0.32% active;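 active = activation above the mean of all tested compounds plus 3 SD, cutoff set per screening run, cut at about 20% in these data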;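 also: peak over basal fluorescence ratio from a 100 s FLIPR kinetic read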
V1R ag counter: V1a receptor agonism, counter-screen for OXTR agonists; CHO-V1R cells, Fluo-8 calcium fluorescence, agonist mode; 0% DMSO, 100% 3 nM vasopressin; activation, % at 3 µM; 320,000 tested, 0.25% active; AID 2797;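 active = activation above the mean activation of all tested compounds plus 3 SD, per screening run, cut at about 20% in these data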;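 also: signal is peak over basal fluorescence ratio across a 100 second FLIPR read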
TAAR1 agonist: human TAAR1 agonism; CHO RD-HGA16 TAAR1, Fluo-8 calcium fluorescence; vehicle wells 0%, saturating PEA agonist 100%; activation, % at 3 µM; 360,000 tested, 0.99% active; AID 624467;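 active = activation above the mean activation of all test compounds in the run plus 3 SD, cut at about 38% in these data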
Target sequence (Q96RJ0 whole entry, looked up): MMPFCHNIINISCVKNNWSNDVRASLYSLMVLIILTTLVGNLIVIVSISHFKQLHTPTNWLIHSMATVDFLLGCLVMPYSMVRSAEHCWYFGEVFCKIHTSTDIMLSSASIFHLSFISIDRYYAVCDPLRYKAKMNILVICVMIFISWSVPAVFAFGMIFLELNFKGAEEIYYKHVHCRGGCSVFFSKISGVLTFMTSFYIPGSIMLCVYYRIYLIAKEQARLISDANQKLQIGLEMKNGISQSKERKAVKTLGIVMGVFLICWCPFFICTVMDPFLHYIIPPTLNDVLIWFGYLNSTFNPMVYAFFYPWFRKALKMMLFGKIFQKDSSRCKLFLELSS
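Test system: RD-HGA16 (CHO) cells co-expressing Gα16 and hTAAR1 | Doses: Single dose, 3 µM | Schedule: 17-24 h seeding, 75 min 37 °C dye, 30 min RT | Evaluation: % activation from peak over basal fluorescence ratio, DMSO-to-PEA scaled | Technique: Kinetic Fluo-8 calcium fluorescence | Benchmarks: Low control DMSO, high control PEA (EC100)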
TAAR1 antag: antagonists of human TAAR1; 360,000 tested, 1.5% active; AID 624466; inhibition, % at 3 µM; Q96RJ0; CHO RD-HGA16 TAAR1, Fluo-8 calcium fluorescence, antagonist;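 active = inhibition above a per-plate cutoff, the mean inhibition of test compounds on that plate plus 3 SD, cut at about 49% in these data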;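 also: 0% = DMSO plus EC80 beta-PEA response and 100% = DMSO alone without agonist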
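System: CHO RD-HGA16 cells bearing hTAAR1. Reagent: EC80 β-phenethylamine stimulus. Schedule: seeding 17-24 h prior, 75-min 37 °C, 30-min RT dye loading. Signal: Fluo-8 intracellular calcium dye fluorescence, real-time kinetic reads. Read-out: % inhibition from peak post-agonist over basal fluorescence ratio. Benchmarks: vehicle wells and EC80 agonist wells. Replicates: n of 1.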
Numbers without * were called inactive; x = not tested or not shown. This is a sample that favours compounds with a hit; in the whole collection about 2.3% have one here.

SMILES | OXTR potentiate | OXTR ag | V1R ag counter | TAAR1 agonist | TAAR1 antag
Cc1cccc2cc3c(N)c(C(=O)N4CCc5ccccc54)sc3nc12 | -12 | 4 | 5 | 31 | 55*
COC(=O)[C@]12CCCCC=C1N(CCC1=CCCCC1)C(=O)[C@H](CC(=O)NCCc1ccccc1OC)C2 | x | x | x | 34 | 40
COc1ccccc1N1CCN(C(=O)c2cccc(S(=O)(=O)Nc3ccccc3F)c2)CC1 | -11 | 0 | 3 | 18 | 54*
CCN(CC)c1ccc(C(=C2C=CC(=[N+](CC)CC)C=C2)c2ccccc2)cc1 | x | x | x | 29 | 105*
CCOC(=O)C1=C(COC(=O)/C=C/c2ccc(OCC)c(OC)c2)NC(=O)NC1C (centres undefined) | -13 | -2 | -1 | 3 | 10
O=C(NNC(=O)c1ccc([N+](=O)[O-])cc1)c1ccc(Br)cc1 | -7 | 0 | 0 | 1 | -22
C=C1[C@H](C)CN(S(=O)C(C)(C)C)[C@H]1CCO (some centres undefined) | x | x | x | 2 | 13
Cc1cc(O)ccc1-c1cc(C(=O)NCc2ccc(F)cc2)[nH]n1 | x | x | x | 49* | 32
CC(NC(=O)Nc1ccc([N+](=O)[O-])cc1)C(c1cccs1)N1CCCC1 (centres undefined) | -16 | 33* | 55* | 48* | -2
CC(NCc1cccc(OCc2ccccc2)c1)C(O)c1ccccc1 (centres undefined) | -18 | 16 | 4 | 24 | 8
Cc1cccc(S(=O)(=O)NC(=O)C2(C)CCN2C(=O)C/C=C/c2ccccc2)c1 (centres undefined) | x | x | x | 0 | 12
O=C(CCS(=O)(=O)c1ccccc1)Nc1cccc(-c2nc3ccccc3s2)c1 | -18 | 7 | 9 | 19 | 60*
CN(C(=O)c1ccc(NC(=O)Cc2ccc([N+](=O)[O-])cc2)cc1)C1CCCC1 | -12 | 22* | 21* | 48* | 38
COc1ccc(N(CC(=O)N2CCc3ccccc3C2)S(=O)(=O)c2c(C)[nH]c(=O)[nH]c2=O)cc1 | -7 | 1 | 1 | 1 | -8
COC(=O)C1=C(C)N(Cc2ccccc2)C(=S)N[C@H]1c1cccc(C(F)(F)F)c1 | -10 | 0 | -1 | 6 | 56*
CCN(C(=O)CSc1nc2cc(C(=O)O)ccc2c(=O)n1-c1ccccc1F)C1CCS(=O)(=O)C1 (centres undefined) | x | x | x | 2 | 14
COc1ccc(CCNC(=O)c2ccc3c(c2)N(Cc2ccc(F)cc2)CCS3)cc1OC | -6 | 1 | 3 | -1 | 59*
CCCCc1c(-c2ccccc2OC)ncn1CCc1ccccc1OC | x | x | x | 48* | 28
COc1ccc(-c2cc(C(=O)N3CCN(c4ccccc4O)CC3)c3ccccc3n2)cc1 | -8 | 3 | 3 | 20 | 62*
Cc1ccc(S(C)(=O)=O)cc1C(=O)OCC(=O)N(Cc1ccccc1)Cc1ccccc1 | -6 | -1 | 2 | 17 | 54*
Cc1ccc(C(OCC(O)CNCc2ccc(F)cc2)c2ccccc2)cc1 (centres undefined) | -14 | 13 | 12 | 40* | 32
Nc1cnccc1C(=O)O | -11 | 1 | 1 | 13 | -18
CCC1Sc2ccccc2N(CC(=O)NCc2ccc3c(c2)OCO3)C1=O (centres undefined) | -2 | -1 | 2 | 17 | 50*
CC(=O)c1cccc(NC(=O)c2cccc3c(-c4cnn(C)c4)coc23)c1 | x | x | x | 14 | 55*
Cc1nnc(NC(=O)CSc2ncnc3c2cnn3-c2ccccc2C)s1 | 0 | 1 | 0 | 2 | 2

Source: PubChem BioAssay (The Scripps Research Institute Molecular Screening Center)
